The source made the active and inactive calls. No cut-off for these calls is given here.
Tests used:
MCF7 = test: Antiproliferation activity against human MCF7 cells assessed as reduction in cell viability incubated for 72 hrs by MTT assay; type: functional, cell-based; settings: MCF7, 72 h
How it was run: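 MTT assay. Cells were plated overnight and exposed to a range of concentrations for 72 h. MTT was then added for 4 h and absorbance read at 570 nm. Inhibition% = [(control − compound)/(control − blank)] × 100. IC50 was fitted from the curves. Mean ± S.D. of 3–5 separate experiments. RPMI 1640 + 10% FBS; MCF10A in DMEM/F12 with 5% horse serum, EGF, hydrocortisone, insulin and cholera toxin.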

MDA-MB-468 [1] = test: Induction of apoptosis in human MDA-MB-468 cells assessed as early apoptotic cells at 28 uM incubated for 48 hrs by annexin-V-FITC staining based flow cytometric method (reference value: 2.00 %); type: functional
MDA-MB-468 [2] = test: Antitumour activity against human MDA-MB-468 cells xenografted in BALB/c mouse assessed as reduction in tumour volume at 80 mg/kg, ig measured every 2 days for 21 days relative to control; type: functional; design: scale not given: the % may be the effect or the level left
How it was run: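 Female BALB/c nude mice, 6–8 weeks old, were given subcutaneous flank injections of 1.0×10^7 MDA-MB-468 cells in 0.2 ml PBS. At 100 mm³ tumours they were randomized, five per group. Daily gavage in saline with 0.1% Tween 80 at 80 or 100 mg/kg, or vehicle alone. Tumour volume measured every 2 days and body weight daily. Tumours excised and weighed at day 21.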

MDA-MB-231 [3] = test: Induction of apoptosis in human MDA-MB-231 cells assessed as increase in Bax protein expression level incubated for 1 hr by Western blot analysis; type: functional, cell-based
MDA-MB-231 [4] = test: Induction of apoptosis in human MDA-MB-231 cells assessed as decrease in Bcl2 protein expression level incubated for 1 hr by Western blot analysis; type: functional, cell-based
MDA-MB-468 [5] = test: Induction of apoptosis in human MDA-MB-468 cells assessed as increase in Bax protein expression level incubated for 1 hr by Western blot analysis; type: functional, cell-based

O=C(Nc1ccc(Cl)c(-c2nnc3c(Cl)cccn23)c1)c1ccc(Cl)nc1Cl
IC50 (MCF7): 61.5 µM
Activity (MDA-MB-468 [1]): 7.71%
Activity (MDA-MB-468 [2]): 64.97%
Activity (MDA-MB-231 [3]): Active
Activity (MDA-MB-231 [4]): Active
Activity (MDA-MB-468 [5]): Active

Source: ChEMBL document CHEMBL4622968, “Discovery of [1,2,4]triazolo[4,3-a]pyridines as potent Smoothened inhibitors targeting the Hedgehog pathway with improved antitumor activity in vivo” (Bioorg Med Chem, 2020)
